This note sets out measurements from ChEMBL document CHEMBL3351316, “Scaffold hopping approach on the route to selective tankyrase inhibitors” (Eur J Med Chem, 2014).

For data set [1], the target named is Poly [ADP-ribose] polymerase 2 (Homo sapiens) (UniProt Q9UGN5). The data set is described as follows: Inhibition of human recombinant PARP2 incubated for 1 hr using histone substrate at 1 uM by luminescence based assay. The method in brief:
(§1)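 Recombinant PARP enzyme reactions were run in duplicate for 1 h at rt on histone-coated plates in Tris·HCl pH 8.0 buffer with NAD+, biotinylated NAD+ and activated DNA. Detection used streptavidin-HRP for 30 min at rt, then a chemiluminescent developer. % inhibition = 100 − % activity, scaled between the no-compound (100%) and no-enzyme (0%) signals.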

Data set [2] can be described thus: Lipophilicity, log D of the compound at pH 7.4. It counts as physicochemical. As to conditions: buffer.
Data set [3] addresses Poly [ADP-ribose] polymerase 2 (Homo sapiens) (UniProt Q9UGN5). The data set is described as follows: Inhibition of human recombinant PARP2 incubated for 1 hr using histone substrate at 10 uM by luminescence based assay. The method in brief: as §1
In data set [4] the target is T1, Poly [ADP-ribose] polymerase tankyrase-1 (Homo sapiens, UniProt O95271).
T1 sequence (O95271 whole entry): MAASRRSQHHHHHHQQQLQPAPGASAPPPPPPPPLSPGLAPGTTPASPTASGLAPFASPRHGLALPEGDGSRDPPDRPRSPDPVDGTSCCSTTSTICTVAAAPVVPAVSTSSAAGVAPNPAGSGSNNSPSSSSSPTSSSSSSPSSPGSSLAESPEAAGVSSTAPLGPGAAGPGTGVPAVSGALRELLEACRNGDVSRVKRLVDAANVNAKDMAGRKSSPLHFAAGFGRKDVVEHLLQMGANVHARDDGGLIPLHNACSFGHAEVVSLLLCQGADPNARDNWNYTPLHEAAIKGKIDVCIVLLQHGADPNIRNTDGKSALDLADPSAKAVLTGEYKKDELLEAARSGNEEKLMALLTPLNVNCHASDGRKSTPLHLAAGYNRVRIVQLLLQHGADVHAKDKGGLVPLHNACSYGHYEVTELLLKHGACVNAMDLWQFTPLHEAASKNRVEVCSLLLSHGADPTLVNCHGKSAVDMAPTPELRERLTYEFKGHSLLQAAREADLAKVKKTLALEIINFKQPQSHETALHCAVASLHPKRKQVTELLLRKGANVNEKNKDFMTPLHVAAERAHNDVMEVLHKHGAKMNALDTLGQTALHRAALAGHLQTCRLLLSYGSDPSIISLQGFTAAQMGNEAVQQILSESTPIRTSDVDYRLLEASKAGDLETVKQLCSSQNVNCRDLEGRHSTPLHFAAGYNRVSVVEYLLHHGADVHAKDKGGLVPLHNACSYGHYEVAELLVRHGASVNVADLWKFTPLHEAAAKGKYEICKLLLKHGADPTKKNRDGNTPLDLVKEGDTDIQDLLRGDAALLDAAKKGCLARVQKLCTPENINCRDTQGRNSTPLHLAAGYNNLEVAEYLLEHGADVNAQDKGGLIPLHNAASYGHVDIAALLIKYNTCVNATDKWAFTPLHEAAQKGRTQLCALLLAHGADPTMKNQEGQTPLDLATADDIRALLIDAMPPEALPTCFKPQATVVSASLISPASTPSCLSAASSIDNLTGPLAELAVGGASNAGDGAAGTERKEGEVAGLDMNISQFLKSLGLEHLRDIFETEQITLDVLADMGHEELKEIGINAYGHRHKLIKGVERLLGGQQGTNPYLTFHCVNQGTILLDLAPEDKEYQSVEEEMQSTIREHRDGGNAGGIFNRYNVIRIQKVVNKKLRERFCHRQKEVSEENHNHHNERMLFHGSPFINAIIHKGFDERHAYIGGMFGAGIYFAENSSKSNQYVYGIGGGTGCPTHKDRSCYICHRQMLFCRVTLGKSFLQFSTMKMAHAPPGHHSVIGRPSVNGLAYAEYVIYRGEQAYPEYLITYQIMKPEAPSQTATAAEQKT
The data set is described as follows: Inhibition of GST-tagged human recombinant TNKS1 incubated for 1 hr using NAD+, biotinylated NAD+ and activated DNA by luminescence based assay.

For data set [5], the target named is Tankyrase 1/2 (Homo sapiens) (UniProt Q9H2K2+O95271). The data set is described as follows: Inhibition of tankyrase in human DLD1 cells assessed as reduction in Wnt activity at 10 uM after 24 hrs by TCF-luciferase reporter gene assay. It counts as cell-based. As to conditions: DLD-1. The method in brief:
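DLD-1 cells were transduced with a TOP-TCF firefly luciferase lentivirus plus a renilla luciferase lentivirus (1:20), with renilla used to normalise for infection efficiency. Compound was tested at 10 μM for 24 h, with DMSO as the negative control. Cells were then lysed for dual-luciferase read-out, and activity was taken as the TOP/RL ratio. Data are the average of at least three separate experiments ± SD.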
On the technique in general: A reporter such as luciferase makes a cellular process visible.

Data set [6] deals with Protein mono-ADP-ribosyltransferase PARP14 (Homo sapiens) (UniProt Q460N5). The data set is described as follows: Inhibition of human recombinant PARP14 at 100 uM incubated for 1 hr using NAD+, biotinylated NAD+ and activated DNA by luminescence based assay. Summed up: as §1
Chain of Protein mono-ADP-ribosyltransferase PARP14 (Homo sapiens) (Q460N5 whole entry): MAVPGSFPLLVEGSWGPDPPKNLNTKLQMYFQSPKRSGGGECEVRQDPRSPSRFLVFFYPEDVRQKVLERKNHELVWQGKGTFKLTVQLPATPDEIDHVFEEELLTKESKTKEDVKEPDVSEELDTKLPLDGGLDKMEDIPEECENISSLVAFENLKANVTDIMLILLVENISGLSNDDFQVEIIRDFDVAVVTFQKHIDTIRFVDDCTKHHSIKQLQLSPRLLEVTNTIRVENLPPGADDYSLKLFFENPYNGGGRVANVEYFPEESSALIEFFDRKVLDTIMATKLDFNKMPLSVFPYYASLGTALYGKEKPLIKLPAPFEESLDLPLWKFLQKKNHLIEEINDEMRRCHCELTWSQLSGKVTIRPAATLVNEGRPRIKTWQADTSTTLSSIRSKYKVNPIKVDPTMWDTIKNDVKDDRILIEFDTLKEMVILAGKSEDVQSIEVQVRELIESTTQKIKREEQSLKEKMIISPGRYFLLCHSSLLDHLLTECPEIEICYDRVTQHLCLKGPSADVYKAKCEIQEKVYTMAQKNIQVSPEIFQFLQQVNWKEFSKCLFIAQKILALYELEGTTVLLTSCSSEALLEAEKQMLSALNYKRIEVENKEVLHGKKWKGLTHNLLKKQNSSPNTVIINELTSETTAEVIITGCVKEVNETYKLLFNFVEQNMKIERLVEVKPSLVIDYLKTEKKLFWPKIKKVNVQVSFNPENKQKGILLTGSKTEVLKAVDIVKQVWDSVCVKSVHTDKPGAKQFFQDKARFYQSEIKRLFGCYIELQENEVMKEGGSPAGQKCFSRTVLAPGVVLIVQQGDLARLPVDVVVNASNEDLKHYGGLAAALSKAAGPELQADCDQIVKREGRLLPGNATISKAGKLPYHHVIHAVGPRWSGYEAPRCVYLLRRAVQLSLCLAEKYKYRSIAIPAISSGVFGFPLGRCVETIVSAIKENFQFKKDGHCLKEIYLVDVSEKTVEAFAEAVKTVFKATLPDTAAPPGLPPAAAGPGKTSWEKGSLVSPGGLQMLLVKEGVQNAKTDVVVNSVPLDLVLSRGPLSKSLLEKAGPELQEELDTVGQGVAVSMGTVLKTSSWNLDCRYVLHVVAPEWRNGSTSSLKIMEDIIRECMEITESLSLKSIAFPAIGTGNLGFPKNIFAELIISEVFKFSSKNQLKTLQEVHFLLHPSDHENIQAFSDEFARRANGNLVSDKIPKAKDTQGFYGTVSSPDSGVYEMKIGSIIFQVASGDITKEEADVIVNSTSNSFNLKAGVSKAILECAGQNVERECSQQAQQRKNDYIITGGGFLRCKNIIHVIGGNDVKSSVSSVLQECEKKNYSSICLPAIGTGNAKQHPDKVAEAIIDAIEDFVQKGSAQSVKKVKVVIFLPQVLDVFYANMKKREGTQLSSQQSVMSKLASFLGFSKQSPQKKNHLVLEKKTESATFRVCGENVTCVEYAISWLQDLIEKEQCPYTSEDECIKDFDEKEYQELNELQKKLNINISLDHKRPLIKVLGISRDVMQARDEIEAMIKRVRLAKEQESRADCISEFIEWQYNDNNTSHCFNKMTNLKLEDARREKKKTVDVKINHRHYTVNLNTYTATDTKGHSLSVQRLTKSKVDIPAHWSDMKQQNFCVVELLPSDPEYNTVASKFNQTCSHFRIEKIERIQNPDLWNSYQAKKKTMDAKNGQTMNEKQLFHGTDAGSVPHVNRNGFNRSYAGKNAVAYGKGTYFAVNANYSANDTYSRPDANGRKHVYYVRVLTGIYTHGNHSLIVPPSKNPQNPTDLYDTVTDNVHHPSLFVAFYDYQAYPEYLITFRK

Chain of Poly [ADP-ribose] polymerase 2 (Homo sapiens) (Q9UGN5 whole entry): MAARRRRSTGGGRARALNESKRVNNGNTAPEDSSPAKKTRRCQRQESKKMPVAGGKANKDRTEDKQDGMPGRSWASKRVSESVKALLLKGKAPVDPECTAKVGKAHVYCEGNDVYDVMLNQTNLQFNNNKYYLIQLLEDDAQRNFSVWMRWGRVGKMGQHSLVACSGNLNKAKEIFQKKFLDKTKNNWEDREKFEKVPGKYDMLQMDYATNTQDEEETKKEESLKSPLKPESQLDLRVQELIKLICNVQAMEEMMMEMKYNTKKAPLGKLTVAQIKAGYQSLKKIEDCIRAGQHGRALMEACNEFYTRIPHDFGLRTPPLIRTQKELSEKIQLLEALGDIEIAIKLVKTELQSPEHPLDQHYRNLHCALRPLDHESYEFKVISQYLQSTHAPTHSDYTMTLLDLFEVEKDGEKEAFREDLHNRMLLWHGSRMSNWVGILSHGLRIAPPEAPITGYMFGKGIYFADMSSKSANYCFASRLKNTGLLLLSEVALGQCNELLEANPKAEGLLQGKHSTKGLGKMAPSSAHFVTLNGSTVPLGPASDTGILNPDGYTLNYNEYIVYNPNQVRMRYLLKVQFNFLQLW
Chain of Tankyrase 1/2 (Homo sapiens) (Q9H2K2 whole entry, looked up, one chain of several): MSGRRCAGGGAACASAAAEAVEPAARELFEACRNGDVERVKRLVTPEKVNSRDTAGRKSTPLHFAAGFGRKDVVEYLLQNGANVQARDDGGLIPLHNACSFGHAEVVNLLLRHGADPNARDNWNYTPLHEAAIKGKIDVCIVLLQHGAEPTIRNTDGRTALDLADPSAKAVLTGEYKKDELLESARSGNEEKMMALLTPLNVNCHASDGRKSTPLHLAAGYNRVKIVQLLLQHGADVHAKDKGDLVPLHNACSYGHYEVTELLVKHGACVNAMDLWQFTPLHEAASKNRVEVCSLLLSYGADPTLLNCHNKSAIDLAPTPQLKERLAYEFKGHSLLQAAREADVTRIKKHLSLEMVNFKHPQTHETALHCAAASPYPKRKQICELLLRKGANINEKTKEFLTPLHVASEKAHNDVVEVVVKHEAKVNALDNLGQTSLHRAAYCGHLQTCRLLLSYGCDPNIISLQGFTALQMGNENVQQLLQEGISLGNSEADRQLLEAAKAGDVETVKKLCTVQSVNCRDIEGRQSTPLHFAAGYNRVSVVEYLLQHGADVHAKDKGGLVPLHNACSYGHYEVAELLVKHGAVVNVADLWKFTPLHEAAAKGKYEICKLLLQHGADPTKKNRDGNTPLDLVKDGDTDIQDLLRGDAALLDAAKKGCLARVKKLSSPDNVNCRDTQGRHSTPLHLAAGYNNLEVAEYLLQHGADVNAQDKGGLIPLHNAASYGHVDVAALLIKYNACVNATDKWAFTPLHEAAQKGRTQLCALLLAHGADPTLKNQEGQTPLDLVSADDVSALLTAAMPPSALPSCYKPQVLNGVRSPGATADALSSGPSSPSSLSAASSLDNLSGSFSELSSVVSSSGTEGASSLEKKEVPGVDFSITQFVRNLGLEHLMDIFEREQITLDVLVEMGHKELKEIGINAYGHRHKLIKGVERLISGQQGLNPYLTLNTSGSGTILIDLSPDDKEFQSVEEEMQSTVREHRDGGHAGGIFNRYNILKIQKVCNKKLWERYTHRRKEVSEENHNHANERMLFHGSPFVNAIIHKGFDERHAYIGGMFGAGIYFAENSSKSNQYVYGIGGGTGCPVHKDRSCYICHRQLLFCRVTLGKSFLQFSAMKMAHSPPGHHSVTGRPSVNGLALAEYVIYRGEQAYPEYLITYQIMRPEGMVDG

The inhibition is the relative decrease from the control value, in per cent. Broadly, the logD is lipophilicity at a set pH, counting ionised and neutral species. For `Oc1cc(-c2ccccc2)c2ccccc2n1`, the inhibition in data set [1] was determined as 3%. The compound also had a logD in data set [2] of 3.03.
As to `Oc1nc(-c2ccc(C(F)(F)F)cc2)nc2c1CSCC2`, in data set [3], the inhibition is 100%.
Regarding `O=c1[nH]ccc2ccsc12`, in data set [1], the inhibition is 24%. This compound gave a logD in data set [2] of 1.24.
The matching figures for `O=c1[nH]c2cc(O)ccc2c2c1sc1ccccc12`: 64% and 3.43.
For `O=c1[nH]c(-c2ccccc2)nc2c3c(sc12)CCCC3`, in that order: 11% and 4.11.
One may read the IC50 as the concentration that gives 50% inhibition. Take `O=c1[nH]c(-c2ccccc2)cc2c1sc1ccccc12`: the inhibition in data set [1] stood at 11%. This compound had a logD in data set [2] of 3.63. For the same compound, in data set [4], the IC50 worked out at 181 nM.
Take `O=c1[nH]c(-c2ccccc2)nc2c1sc1ccccc12`: in data set [1], the inhibition came to 0%. In addition, in data set [2], the logD amounted to 3.62.
Turning to `O=c1[nH]ccc2c1sc1ccccc12`, the inhibition in data set [1] is 34%. Also, in data set [2], the logD was 3.62.
Turning to `O=c1[nH]c(-c2cccs2)nc2c1sc1ccccc12`, the inhibition in data set [1] turned out to be 9%. Besides, the logD in data set [2] worked out at 3.52.
Turning to `O=c1[nH]c(C2CCCCC2)nc2c1sc1ccccc12`, in data set [1], the inhibition amounted to 14%. For the same compound, the logD in data set [2] worked out at 3.89.
For `COc1ccc2c(c1)[nH]c(=O)c1sc3ccc(OC)cc3c12`, in that order: 12% and 3.43.
Turning to `COc1ccc2c(c1)nc(O)c1sc3ccccc3c12`, the inhibition in data set [1] is 27%; in data set [5], 37%. This compound also had a logD in data set [2] of 3.59.
As to `O=c1[nH]c2ccccc2c2c1sc1ccc(O)cc12`, the inhibition in data set [1] was found to be 93%. The same compound displayed a logD in data set [2] of 3.44.
For `O=c1[nH]c2ccccc2c2ccsc12`, the inhibition in data set [1] was found to be 91%. Besides, the log distribution coefficient (logD) in data set [2] was found to be 2.65.
Consider `O=c1[nH]c2ccccc2c2c1sc1ccccc12`, for which the inhibition in data set [1] was determined as 14%. Further, the pH-dependent lipophilicity (logD) in data set [2] came out at 3.75. In data set [4], the IC50 is 90 nM.
With `COc1ccc2sc3c(O)nc4ccccc4c3c2c1`, the inhibition in data set [1] was 17%; in data set [5], 21%. The logD in data set [2] was determined as 3.59.
Regarding `Cc1ccc(-c2nc3c(sc4ccccc43)c(=O)[nH]2)cc1`, the inhibition in data set [1] is 4%. In data set [2], the logD amounted to 4.13. Further, the IC50 in data set [4] was 19.4 nM.
In the case of `COc1cccc(/C=C/C(=O)O)c1`, in data set [6], the inhibition came to 17%.
For the compound `O=c1[nH]c(-c2ccccc2)cc2ccsc12`, the inhibition in data set [1] was 26%. Also, the logD in data set [2] was 2.53.
